Results reported in ChEMBL document CHEMBL3751823, “Design, synthesis and antitrypanosomal activities of 2,6-disubstituted-4,5,7-trifluorobenzothiophenes” (Eur J Med Chem, 2016).
pIC50: −log10 of the molar value.

Tests used:
MCF7 = assay: Cytotoxicity against human MCF7 cells assessed as inhibition of cell proliferation; format: cell-based
[1] = tested on: Trypanosoma brucei rhodesiense; assay: Antitrypanosomal activity against Trypanosoma brucei rhodesiense STIB 900 after 72 hrs by alamar blue assay; format: functional, organism-based; conditions: STIB 900, 72 h
Summary of the method: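 Bloodstream forms of clone STIB 900 (patient isolate, Tanzania 1982), 1 × 10^3 per well, exposed to 3-fold serial dilutions from a top concentration of 30 μg/ml. DMSO stocks were diluted in medium. Incubation 72 h at 37 °C, 5% CO2, in triplicate. Alamar Blue was then added for 2-4 h more. Fluorescence read at ex 530/em 580 nm, IC50 by curve fit.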

[2] = Selectivity index, ratio of IC50 for cytotoxicity against human MCF7 cells to IC50 for Trypanosoma brucei rhodesiense STIB 900; format: toxicity, cell-based; conditions: read-out: Ratio IC50

| SMILES | pIC50 (MCF7) | pIC50 [1] | selectivity ratio [2] |
| --- | --- | --- | --- |
| COC(=O)c1cc2c(F)c(F)c(Oc3ccccc3Br)c(F)c2s1 | < 4.60 | 4.52 |  |
| COC(=O)c1cc2c(F)c(F)c(-n3cnc4ccccc43)c(F)c2s1 | < 4.92 | 6.22 | > 20 |
| COC(=O)c1cc2c(F)c(F)c(Sc3ccccc3Br)c(F)c2s1 | < 4.60 | 4.92 |  |
| COC(=O)c1cc2c(F)c(F)c(Sc3ccc(C(C)(C)C)cc3)c(F)c2s1 | < 4.30 | 4.17 |  |
| COC(=O)c1cc2c(F)c(F)c(-n3ccnc3)c(F)c2s1 | < 4.00 | 3.89 |  |
| O=C(c1ccccc1)c1cc2c(F)c(F)c(Sc3ccccc3Br)c(F)c2s1 | < 4.60 | 5.01 |  |
| O=C(c1ccccc1)c1cc2c(F)c(F)c(Oc3ccccc3Br)c(F)c2s1 | < 4.60 | 4.80 |  |
| O=C(c1ccccc1)c1cc2c(F)c(F)c(-n3ccnc3)c(F)c2s1 | < 4.22 | 4.48 |  |
| COC(=O)CSc1c(F)c(F)c2cc(C(=O)OC)sc2c1F | < 4.60 | < 5.00 |  |
| O=C(c1ccccc1)c1cc2c(F)c(F)c(-n3cnc4ccccc43)c(F)c2s1 | < 4.60 | 6.28 | 50 |
| O=C(CSc1c(F)c(F)c2cc(C(=O)c3ccccc3)sc2c1F)c1ccccc1 | < 4.30 | < 5.00 |  |
| CC(C)(C)c1ccc(Sc2c(F)c(F)c3cc(C(=O)c4ccccc4)sc3c2F)cc1 | < 4.60 | 4.50 |  |
| Nc1nc(N)nc(Nc2ccc([As]3SCC(CO)S3)cc2)n1 (configuration not stated) [MELARSOPROL] |  | 7.29 |  |
